These results are taken from ChEMBL document CHEMBL1126984, “o-phenylphenols: potent and orally active leukotriene B4 receptor antagonists” (J Med Chem, 1993).

The species entered for experiment [1] is Cavia porcellus. As to the kind of experiment: Inhibition of LTB4-induced contraction of guinea pig lung parenchyma strips. Type of experiment: functional.
For experiment [2], the system named is Cavia porcellus. Briefly: In vivo antagonistic activity against LTB4 induced airway obstruction in guinea pig following oral administration. Type of experiment: functional. A digest of the protocol:
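Guinea pigs dosed orally 2 h before a 3.0 µg/kg iv LTB4 challenge. Animals killed 1 min after challenge. Excised lung gas volume (ELGV) measured as the index of airway obstruction severity. Means ± SEM, 3-14 guinea pigs per group.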

Experiment [3] relates to Cavia porcellus. As to the kind of experiment: In vivo antagonistic activity against LTB4 induced airway obstruction in guinea pig following intravenous administration. Type of experiment: functional. Summed up:
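Guinea pigs dosed intravenously 5 min before a 3.0 µg/kg iv LTB4 challenge. Animals killed 1 min after challenge. Excised lung gas volume (ELGV) measured as the index of airway obstruction severity. Means ± SEM, 3-14 guinea pigs per group; ED50 in mg/kg.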

The target in experiment [4] is T1, Leukotriene B4 receptor (Homo sapiens, UniProt Q9NPC1+Q15722). As to the kind of experiment: Inhibition of [3H]LTB4 receptor binding in human neutrophils. Format: protein assay.
In experiment [5] the target is Leukotriene B4 receptor (Cavia porcellus). As to the kind of experiment: Inhibition of [3H]LTB4 receptor binding in guinea pig lung membrane.
In experiment [6] the target is T1, Leukotriene B4 receptor. Briefly: Inhibition of LTB4-induced human neutrophil CD11b/CD18 integrin up-regulation. Format: functional.

For the compound `CCc1cc(-c2ccccc2)c(O)cc1OCCCCCC(C)(C)c1nn[n-]n1.[Na+]`, the pKB (commonly the negative decadic logarithm of the KB, by convention in mol/L) in the experiment filed under Cavia porcellus [1] was 8.3. The ED50 (usually the dose that gives a 50% effect, or the effect in half of the subjects) was 0.7 mg/kg with Cavia porcellus [2] and 0.05 mg/kg with Cavia porcellus [3].
In the same order, the values of `CCc1cc(-c2ccc(F)cc2)c(O)cc1OCCCCCC(C)(C)c1nn[n-]n1.[Na+]` are 8.3, 0.56 mg/kg and 0.03 mg/kg.
In the case of `CCc1cc(-c2cccc(C(F)(F)F)c2)c(O)cc1OCCCCCC(C)(C)c1nn[n-]n1.[Na+]`, at Leukotriene B4 receptor [4], the IC50 (as a rule, the point on the concentration scale where inhibition reaches its midpoint) is given as 33.2 nM. For the same compound, in experiment [5], the Ki (as a rule, the dissociation constant of the complex between target and ligand, obtained from inhibition or displacement) turned out to be 76.9 nM.
At Leukotriene B4 receptor [4], `CCc1cc(-c2ccccn2)c(O)cc1OCCCCCC(C)(C)c1nn[n-]n1.[Na+]` returned an IC50 of 453 nM. Moreover, the Ki in experiment [5] is on record as 196 nM.
In the same order, the values of `CCc1cc(-c2ccc(N(C)C)cc2)c(O)cc1OCCCCCC(C)(C)c1nn[n-]n1.[Na+]` are 15.8 nM and 85.9 nM.
For the compound `CCc1cc(C(C)=O)c(O)cc1OCCCCCC(C)(C)c1nn[n-]n1.[Na+]`, the negative-log KB (pKB) in the experiment filed under Cavia porcellus [1] amounted to 6.7.
In the experiment listed under Cavia porcellus [1], `CCOc1cc(CC)c(OCCCCCC(C)(C)c2nn[n-]n2)cc1O.[Na+]` registered a pKB of 6.6.
`CCCc1cc(CC)c(OCCCCCC(C)(C)c2nn[n-]n2)cc1O.[Na+]` returned a pKB in the experiment filed under Cavia porcellus [1] of 7.6. In addition, the IC50 at Leukotriene B4 receptor [6] worked out at 161 nM; on Leukotriene B4 receptor [4], 9.3 nM. In experiment [5], this compound returned a Ki of 14.2 nM.
